Assay results from the array DNA melting data of Ke et al. (doi:10.1101/2024.01.08.574731).

Legend:
[1] = melting temperature; fluorescence melt of hairpins on a sequencing array, two-state fit, raised by 9.35 °C to match UV melts; conditions: sodium 0.088 M
How it was run: (§1)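 Hairpins were imaged by Cy3 fluorescence on a sequenced MiSeq flow cell with annealed Cy3 and quencher oligos, in 50 mM Na-HEPES pH 8.0, 25 mM NaCl, in 2.5 °C steps up to 60 °C. Bootstrapped two-state fits of normalised signals gave melting temperature and folding enthalpy. Four replicates were combined by inverse variance, and fitted temperatures were raised by 9.35 °C to match UV melts.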

[2] = folding enthalpy; higher = less favourable; fluorescence melt of hairpins on a sequencing array, two-state fit; conditions: sodium 0.088 M
How it was run: as §1

| Sequence | Tm [1] [°C] | folding enthalpy [2] [kcal/mol] |
| --- | --- | --- |
| GAACCGCGAAAGCGTTTC (((.(((....))).))) | 42.3 | -20.5 |
| GATCGACAATCGATC ((((((...)))))) | 46.6 | -29.4 |
| GGGACCGGAAACGGTCTC (.(((((....))))).) | 59.2 | -13.2 |
| GCATGCGAAAGCATATGC ((((((....)))..))) | 50.1 | -20.1 |
| GTGTTAACGAAAGTTCAC (((..(((....)))))) | 34.9 | -12.5 |
| GCGGCCGAAAGGCGTCGC ((((((....)))..))) | 59.3 | -17.4 |
| GGAGGCGAAAGCCCTTCC ((((((....)))..))) | 53.1 | -15.2 |
| GCCCGACCGAAAGGTGGC (((..(((....)))))) | 51 | -17.1 |
| GGGCTCGAAAGAGACCCC ((((((....)))..))) | 63.8 | -12.7 |
| GCCGATCGAAAGATAGGC (((.(((....))).))) | 61 | -41 |
| GCCAAGCGAAAGCTACGC ((..(((....)))..)) | 34.7 | -11 |
| GTGCAGCGAAAGCTTCAC (((.(((....))).))) | 51.6 | -27.6 |
| GCCTTGCGAAAGCACTGC ((..(((....)))..)) | 40.3 | -8.58 |
| CGAATACGGAAACGTTCG (((..(((....)))))) | 34 | -24.9 |
| CGGTCGGAAACGAACCCG ((((((....)))..))) | 38.2 | -19.3 |
| GAGCCCGGAAACAGGCCC (.(((.(....).))).) | 27.1 | -8.46 |
| GGGCATGGAAACACGCCC ((((.((....)).)))) | 51.8 | -45.3 |
| GATCGAGCTTCGATC ((((((...)))))) | 51.3 | -33.8 |
| GATCTCCCAGAGATC ((((((...)))))) | 53.5 | -40 |
| GCCCCGCGAAAGCGTCGC ((..(((....)))..)) | 28.8 | -8.15 |
| GCGTCCGAAAGGAGACGC ((((((....)))..))) | 57.6 | -31.4 |
| GCCACACGAAAGTGAGGC (((.(((....))).))) | 66.2 | -35.8 |
| GCGACGCGAAAGCCCCGC (((..((....))..))) | 44.4 | -15.2 |

| Sequence | Tm [1] [°C] | folding enthalpy [2] [kcal/mol] |
| --- | --- | --- |
| GCTGAAGAAATTCAGC ((((((....)))))) | 54.5 | -37.6 |
| GTTCTCGGAAACGAAAAC (((.(((....))).))) | 29.3 | -20 |
| GGGCTAACGAAAGTTCCC (((..(((....)))))) | 34.9 | -16.7 |
| GCGAAATATCGC ((((....)))) | 45.2 | -18.6 |
| GAACTTGGAAACGAGTTC (((((.(....).))))) | 44.2 | -38 |
| GATCATTTCTATGATC ((((((....)))))) | 48.6 | -41.4 |
| GATCCTTTAAGGATC ((((((...)))))) | 55.6 | -33.1 |
| GATCGGTCTGCCGATC ((((((....)))))) | 62.1 | -41.8 |
| GCCATGAAAATGGC (((((....))))) | 60.6 | -28.1 |
| GGCGTCACGAAAGTGGCC (((..(((....)))))) | 50.3 | -15.2 |
| GATCTCGTCTGAGATC ((((((....)))))) | 55.3 | -41.8 |
| GATCAAAATGTTGATC ((((((....)))))) | 38.4 | -28.1 |
| GCCACAGGAAACTGTAGC ((.((((....)))).)) | 39.4 | -24.3 |
| GATCGAATTCTCGATC ((((((....)))))) | 51.4 | -43.3 |
| GAGGTCCGAAAGGACTC (((.(((....)))))) | 47.9 | -11.9 |
| GCTACCGGAAACGATAGC ((((.((....)).)))) | 43.7 | -31.6 |
| GGCTGTGGAAACACAACC ((.((((....)))).)) | 44.4 | -31.5 |
| GCGTTGCGAAAGCTCCGC (((..((....))..))) | 54.6 | -17.9 |
| GCAGAGCGAAAGCTGCGC ((..(((....)))..)) | 61.3 | -21 |
| GGGGCAGGAAACCGCCCC (((((.(....).))))) | 63.8 | -30.3 |
| GCCAGGCGAAAGCCTTGC ((.((((....)))).)) | 56.9 | -20 |
| GGCGGCGAAAGCCAGGCC ((((((....)))..))) | 62 | -18.8 |
| GGCAGCGCGAAAGCGGCC (((..(((....)))))) | 58.3 | -17.3 |

| Sequence | Tm [1] [°C] | folding enthalpy [2] [kcal/mol] |
| --- | --- | --- |
| GCACCACCGAAAGGTTGC (((..(((....)))))) | 39.5 | -15.9 |
| GCAAGTGGAAACGTTTGC ((((..(....)..)))) | 34.4 | -20.4 |
| GTGAGGAAACTCAC (((((....))))) | 51.9 | -24.5 |
| GAGGGCGAAAGCCTGCTC ((((((....)))..))) | 42.5 | -12.4 |
| GTCCACGAAAGTGCCGAC ((((((....)))..))) | 31.5 | -12.8 |
| GCTCTCGGAAACGAGGGC ((.((((....)))).)) | 58.7 | -40 |
| GATCTTTGGTAAGATC ((((((....)))))) | 42.5 | -30.8 |
| GGGTAAGGAAACTTACCC (((((((....))))))) | 58.6 | -44.9 |
| CGAGTACGGAAACGTTCG (((..(((....)))))) | 36.6 | -20.4 |
| GATCACCATTGTGATC ((((((....)))))) | 56.3 | -39.2 |
| GATCTCCAGTGAGATC ((((((....)))))) | 50.7 | -32 |
| GCGCCAGGAAACTGACGC (((.(((....))).))) | 56 | -43.1 |
| GCTAAGCCGAAAGGCAGC (((..(((....)))))) | 50 | -18.6 |
| GCATCGCGAAAGCGTTGC (((.(((....))).))) | 58.5 | -44.2 |
| GTGTTAGCGAAAGCTCAC (((..(((....)))))) | 44.2 | -21.9 |
| GATCTTTATTAAGATC ((((((....)))))) | 43.5 | -34.2 |
| GATCTTGTGAAGATC ((((((...)))))) | 42.4 | -28.9 |
| GTGTCCGAAAGGAATCAC ((((((....)))..))) | 34.3 | -17.3 |
| GGTAGCGGAAACGCTGTC (..((((....))))..) | 34.8 | -13.4 |
| GTTCGGGGAAACCTGGAC ((.(.((....)).).)) | 36.8 | -20.2 |
| GGGGGCGAAAGCCGGCCC ((((((....)))..))) | 48 | -14.3 |
| GGCCTAACGAAAGTTGCC (((..(((....)))))) | 38.7 | -20.9 |
| GGGAGTGGAAACGCTCTC (.(((.(....).))).) | 39.7 | -17.8 |

| Sequence | Tm [1] [°C] | folding enthalpy [2] [kcal/mol] |
| --- | --- | --- |
| GCCCGTACGAAAGTAGGC (((..(((....)))))) | 46.3 | -17.9 |
| GATGCTGAAAAGCATC ((((((....)))))) | 63 | -39.1 |
| CGTACACGGAAACGTACG (((..(((....)))))) | 40.8 | -25.7 |
| GCTTAGCGAAAGCGCAGC (((..((....))..))) | 46.9 | -17.6 |
| GGTTTTCCGAAAGGAACC (((..(((....)))))) | 31.1 | -12.1 |
| GTGACTGGAAACAGTTGC (..((((....))))..) | 39.3 | -22.9 |
| CGATCGGAAACGATGTCG ((((((....)))..))) | 39.5 | -13.6 |
| GTACCGCGAAAGCGTAC (((.(((....)))))) | 51.1 | -14.1 |
| GTGTAGGAAACTACAC ((((((....)))))) | 53.5 | -38.1 |
| GATCGTGGAAACACGGTC ((.((((....)))).)) | 52.7 | -29.1 |
| GATCTAATCTTAGATC ((((((....)))))) | 43.6 | -35.3 |
| GATCCACTGTTGGATC ((((((....)))))) | 49.9 | -30.4 |
| GGTGGACGAAAGTCTACC (((.(((....))).))) | 59 | -41.5 |
| GATAGCCGAAAGGCATC (((.(((....)))))) | 43.3 | -12.2 |
| CGTTACCGGAAACGGACG (((..(((....)))))) | 36.9 | -17 |
| GAGAGAGGAAACTCTCCC (.(((((....))))).) | 37 | -17 |
| GGCGTTCGAAAGAAGGCC (((.(((....))).))) | 61.1 | -39.4 |
| GGAGGCGGAAACACCCCC ((.((.(....).)).)) | 26.6 | -12.8 |
| GCCAGAGGAAACTCTAGC ((.((((....)))).)) | 34.1 | -17.3 |
| GATCCGATTGCGGATC ((((((....)))))) | 56.1 | -38.4 |
| GTATACCGAAAGGTTAC (((.(((....)))))) | 40.1 | -17.4 |
| GCCGCGCGAAAGCCCAGC ((.(.((....)).).)) | 29.9 | -12.7 |
| GCGTGGCGAAAGCCGAGC ((..(((....)))..)) | 66.4 | -25.8 |
